Laboratory results published in ChEMBL document CHEMBL4229382, “Phenylthiazoles with tert-Butyl side chain: Metabolically stable with anti-biofilm activity” (Eur J Med Chem, 2018).
Converted amounts (≈) assume the structure as drawn. The source made the active and inactive calls. The calls are words filed in the database; no cut-off is given here.

Tests used:
Staphylococcus aureus [1] = assay: Antibacterial activity against methicillin-sensitive Staphylococcus aureus ATCC 6538 after 18 hrs by broth microdilution assay; type: functional; details: ATCC 6538, 18 h
Method in brief: (§1)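 Broth microdilution: inoculum from 0.5 McFarland suspension diluted to about 5 × 10^5 CFU/mL. Media were cation-adjusted Mueller-Hinton broth for staphylococci, brain heart infusion for E. faecium, and tryptone soya broth for E. faecalis, S. pneumoniae and L. monocytogenes.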

Staphylococcus aureus [2] = assay: Antibacterial activity against methicillin-sensitive Staphylococcus aureus NRS107 after 18 hrs by broth microdilution assay; type: functional; details: NRS107, 18 h; method in brief: as §1
Staphylococcus aureus [3] = assay: Antibacterial activity against methicillin-resistant Staphylococcus aureus NRS123 USA400 after 18 hrs by broth microdilution assay; type: functional; details: NRS123 USA400, 18 h; method in brief: as §1
Staphylococcus aureus [4] = assay: Antibacterial activity against methicillin-resistant Staphylococcus aureus NRS384 USA300 after 18 hrs by broth microdilution assay; type: functional; details: NRS384 USA300, 18 h; method in brief: as §1
Staphylococcus aureus [5] = assay: Antibacterial activity against vancomycin-resistant Staphylococcus aureus VRS10 after 18 hrs by broth microdilution assay; type: functional; details: VRS10, 18 h; method in brief: as §1
Staphylococcus aureus [6] = assay: Antibacterial activity against vancomycin-resistant Staphylococcus aureus VRS12 after 18 hrs by broth microdilution assay; type: functional; details: VRS12, 18 h; method in brief: as §1
Staphylococcus aureus [7] = assay: Bactericidal activity against methicillin-sensitive Staphylococcus aureus ATCC 6538 incubated fo 18 hrs followed by re-plating on tryptic soy agar plates at 37 degC for 18 hrs by broth microdilution assay; type: functional; details: ATCC 6538, 18 h
Staphylococcus aureus [8] = assay: Bactericidal activity against methicillin-sensitive Staphylococcus aureus NRS107 incubated fo 18 hrs followed by re-plating on tryptic soy agar plates at 37 degC for 18 hrs by broth microdilution assay; type: functional; details: NRS107, 18 h
Staphylococcus aureus [9] = assay: Bactericidal activity against methicillin-resistant Staphylococcus aureus NRS119 incubated fo 18 hrs followed by re-plating on tryptic soy agar plates at 37 degC for 18 hrs by broth microdilution assay; type: functional; details: NRS119, 18 h
Staphylococcus aureus [10] = assay: Bactericidal activity against methicillin-resistant Staphylococcus aureus NRS123 USA400 incubated fo 18 hrs followed by re-plating on tryptic soy agar plates at 37 degC for 18 hrs by broth microdilution assay; type: functional; details: NRS123 USA400, 18 h
Staphylococcus aureus [11] = assay: Bactericidal activity against methicillin-resistant Staphylococcus aureus NRS384 USA300 incubated fo 18 hrs followed by re-plating on tryptic soy agar plates at 37 degC for 18 hrs by broth microdilution assay; type: functional; details: NRS384 USA300, 18 h
Staphylococcus aureus [12] = assay: Bactericidal activity against methicillin-resistant Staphylococcus aureus NRS385 incubated fo 18 hrs followed by re-plating on tryptic soy agar plates at 37 degC for 18 hrs by broth microdilution assay; type: functional; details: NRS385, 18 h
Staphylococcus aureus [13] = assay: Bactericidal activity against methicillin-resistant Staphylococcus aureus NRS386 incubated fo 18 hrs followed by re-plating on tryptic soy agar plates at 37 degC for 18 hrs by broth microdilution assay; type: functional; details: NRS386, 18 h
Staphylococcus aureus [14] = assay: Bactericidal activity against vancomycin-resistant Staphylococcus aureus VRS10 incubated fo 18 hrs followed by re-plating on tryptic soy agar plates at 37 degC for 18 hrs by broth microdilution assay; type: functional; details: VRS10, 18 h
Staphylococcus aureus [15] = assay: Bactericidal activity against vancomycin-resistant Staphylococcus aureus VRS12 incubated fo 18 hrs followed by re-plating on tryptic soy agar plates at 37 degC for 18 hrs by broth microdilution assay; type: functional; details: VRS12, 18 h
Staphylococcus aureus [16] = assay: Antibacterial activity against methicillin-resistant Staphylococcus aureus 2658 RCMB after 18 hrs by broth microdilution assay; type: functional; method in brief: as §1
[17] = tested on: Staphylococcus epidermidis; assay: Antibacterial activity against methicillin-resistant Staphylococcus epidermidis NRS101 after 18 hrs by broth microdilution assay; type: functional; details: NRS101, 18 h; method in brief: as §1
Enterococcus faecalis = assay: Antibacterial activity against vancomycin-resistant Enterococcus faecalis ATCC 51299 after 18 hrs by broth microdilution assay; type: functional; details: ATCC 51299, 18 h; method in brief: as §1
Staphylococcus aureus [18] = assay: Antibacterial activity against methicillin-resistant Staphylococcus aureus NRS119 after 18 hrs by broth microdilution assay; type: functional; details: NRS119, 18 h; method in brief: as §1
Staphylococcus aureus [19] = assay: Antibacterial activity against methicillin-resistant Staphylococcus aureus NRS385 after 18 hrs by broth microdilution assay; type: functional; details: NRS385, 18 h; method in brief: as §1
Staphylococcus aureus [20] = assay: Antibacterial activity against methicillin-resistant Staphylococcus aureus NRS386 after 18 hrs by broth microdilution assay; type: functional; details: NRS386, 18 h; method in brief: as §1
Enterococcus faecium [21] = assay: Antibacterial activity against vancomycin-resistant Enterococcus faecium ATCC 700221 after 18 hrs by broth microdilution assay; type: functional; details: ATCC 700221, 18 h; method in brief: as §1
Listeria monocytogenes [22] = assay: Antibacterial activity against Listeria monocytogenes ATCC 19111 after 18 hrs by broth microdilution assay; type: functional; details: ATCC 19111, 18 h
Staphylococcus aureus [23] = assay: Antibacterial activity against methicillin-resistant Staphylococcus aureus NRS123 USA400 assessed as reduction in bacterial growth after 2 to 4 hrs by time kill assay; type: functional, organism-based
Method in brief: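 Samples taken at 0, 2, 4, 6, 8, 12 and 24 h were serially diluted in PBS, plated on TSA and incubated ≥18 h for viable CFU/mL. DMSO was the negative control; two independent experiments.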

Caco-2 = assay: Cytotoxicity against human Caco2 cells at 32 ug/ml after 2 hrs by MTS assay; type: cell-based; details: caco-2, 2 h
Method in brief: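 Caco-2 cells grown in DMEM with 20% FBS, non-essential amino acids and penicillin-streptomycin, 37 °C, 5% CO2; exposed in triplicate to compounds (16, 32, 64 µg/mL) for 2 h; MTS added, 4 h further incubation, OD490 read; viability as percent of DMSO-treated controls; two independent experiments.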

[24] = tested on: Staphylococcus epidermidis; assay: Bactericidal activity against methicillin-resistant Staphylococcus epidermidis NRS101 incubated fo 18 hrs followed by re-plating on tryptic soy agar plates at 37 degC for 18 hrs by broth microdilution assay; type: functional; details: NRS101, 18 h
Listeria monocytogenes [25] = assay: Bactericidal activity against Listeria monocytogenes ATCC 19111 incubated fo 18 hrs followed by re-plating on tryptic soy agar plates at 37 degC for 18 hrs by broth microdilution assay; type: functional; details: ATCC 19111, 18 h
Staphylococcus aureus [26] = assay: Inhibition of biofilm formation in methicillin-resistant Staphylococcus aureus NRS384 USA300 after 24 hrs by crystal violet staining-based spectrophotometric analysis
Staphylococcus aureus [27] = assay: Inhibition of biofilm formation in methicillin-resistant Staphylococcus aureus NRS384 USA300 at 1 time MIC after 24 hrs by crystal violet staining-based spectrophotometric analysis relative to control; set-up: scale not given: the % may be the effect or the level left
Staphylococcus aureus [28] = assay: Inhibition of biofilm formation in methicillin-resistant Staphylococcus aureus NRS384 USA300 at 2 times MIC after 24 hrs by crystal violet staining-based spectrophotometric analysis relative to control; set-up: scale not given: the % may be the effect or the level left
Enterococcus faecium [29] = assay: Bactericidal activity against vancomycin-resistant Enterococcus faecium ATCC 700221 incubated fo 18 hrs followed by re-plating on tryptic soy agar plates at 37 degC for 18 hrs by broth microdilution assay; details: ATCC 700221, 18 h
[30] = Safety index, ratio of cytotoxicity against human Caco2 cells at 32 ug/ml after 2 hrs by MTS assay to antibacterial activity against methicillin-resistant Staphylococcus aureus; type: toxicity, cell-based; details: Caco-2 cells

CC(=O)NC[C@H]1CN(c2ccc(N3CCOCC3)c(F)c2)C(=O)O1 [LINEZOLID]
MIC (Staphylococcus aureus [1]): 1 µg/mL (≈ 2.96 µM) | MIC (Staphylococcus aureus [2]): 1 µg/mL (≈ 2.96 µM) | MIC (Staphylococcus aureus [3]): 1 µg/mL (≈ 2.96 µM) | MIC (Staphylococcus aureus [4]): 1 µg/mL (≈ 2.96 µM) | MIC (Staphylococcus aureus [5]): 1 µg/mL (≈ 2.96 µM) | MIC (Staphylococcus aureus [6]): 1 µg/mL (≈ 2.96 µM) | MBC (Staphylococcus aureus [7]): 16 µg/mL (≈ 47.4 µM) | MBC (Staphylococcus aureus [8]): 16 µg/mL (≈ 47.4 µM) | MBC (Staphylococcus aureus [9]): > 64 µg/mL | MBC (Staphylococcus aureus [10]): 32 µg/mL (≈ 94.9 µM) | MBC (Staphylococcus aureus [11]): 32 µg/mL (≈ 94.9 µM) | MBC (Staphylococcus aureus [12]): 16 µg/mL (≈ 47.4 µM) | MBC (Staphylococcus aureus [13]): 64 µg/mL (≈ 190 µM) | MBC (Staphylococcus aureus [14]): 64 µg/mL (≈ 190 µM) | MBC (Staphylococcus aureus [15]): 64 µg/mL (≈ 190 µM)

Cc1nc(-c2ccc(C(C)(C)C)cc2)sc1-c1ccnc(-c2cccnc2)n1
MIC (Staphylococcus aureus [16]): > 50 µg/mL

Cc1nc(-c2ccc(C(C)(C)C)cc2)sc1-c1ccnc(N=C(N(C)C)N(C)C)n1
MIC (Staphylococcus aureus [16]): > 50 µg/mL

CNC(=N)Nc1nccc(-c2sc(-c3ccc(C(C)(C)C)cc3)nc2C)n1
MIC (Staphylococcus aureus [16]): 1.56 µg/mL (≈ 4.1 µM)

Cc1nc(-c2ccc(C(C)(C)C)cc2)sc1-c1ccnc(NC(=N)N(C)C)n1
MIC [17]: 8 µg/mL (≈ 20.3 µM) | MIC (Staphylococcus aureus [16]): 1.17 µg/mL (≈ 2.97 µM) | MIC (Enterococcus faecalis): 8 µg/mL (≈ 20.3 µM) | MIC (Staphylococcus aureus [1]): 8 µg/mL (≈ 20.3 µM) | MIC (Staphylococcus aureus [2]): 8 µg/mL (≈ 20.3 µM) | MIC (Staphylococcus aureus [18]): 8 µg/mL (≈ 20.3 µM) | MIC (Staphylococcus aureus [3]): 8 µg/mL (≈ 20.3 µM) | MIC (Staphylococcus aureus [4]): 8 µg/mL (≈ 20.3 µM) | MIC (Staphylococcus aureus [19]): 8 µg/mL (≈ 20.3 µM) | MIC (Staphylococcus aureus [20]): 8 µg/mL (≈ 20.3 µM) | MIC (Staphylococcus aureus [5]): 8 µg/mL (≈ 20.3 µM) | MIC (Staphylococcus aureus [6]): 8 µg/mL (≈ 20.3 µM) | MIC (Enterococcus faecium [21]): 8 µg/mL (≈ 20.3 µM) | MIC (Listeria monocytogenes [22]): 8 µg/mL (≈ 20.3 µM) | Activity (Staphylococcus aureus [23]): Active | Activity (Caco-2): Toxic | MBC (Staphylococcus aureus [7]): 8 µg/mL (≈ 20.3 µM) | MBC (Staphylococcus aureus [8]): 8 µg/mL (≈ 20.3 µM) | MBC (Staphylococcus aureus [9]): 8 µg/mL (≈ 20.3 µM) | MBC (Staphylococcus aureus [10]): 8 µg/mL (≈ 20.3 µM) | MBC (Staphylococcus aureus [11]): 8 µg/mL (≈ 20.3 µM) | MBC (Staphylococcus aureus [12]): 8 µg/mL (≈ 20.3 µM) | MBC (Staphylococcus aureus [13]): 8 µg/mL (≈ 20.3 µM) | MBC (Staphylococcus aureus [14]): 8 µg/mL (≈ 20.3 µM) | MBC (Staphylococcus aureus [15]): 8 µg/mL (≈ 20.3 µM) | MBC [24]: 8 µg/mL (≈ 20.3 µM) | MBC (Listeria monocytogenes [25]): 8 µg/mL (≈ 20.3 µM) | inhibition (Staphylococcus aureus [26]): Dose-dependent effect | Activity (Staphylococcus aureus [27]): 35.5% | Activity (Staphylococcus aureus [28]): 48.2% | MBC (Enterococcus faecium [29]): 16 µg/mL (≈ 40.6 µM)

Cc1nc(-c2ccc(C(C)(C)C)cc2)sc1-c1ccnc(NN)n1
MIC (Staphylococcus aureus [16]): 1.56 µg/mL (≈ 4.6 µM)

Cc1nc(-c2ccc(C(C)(C)C)cc2)sc1-c1ccnc(NC(=N)N2CCOCC2)n1
MIC [17]: 4 µg/mL (≈ 9.16 µM) | MIC (Staphylococcus aureus [16]): 1.17 µg/mL (≈ 2.68 µM) | MIC (Enterococcus faecalis): 4 µg/mL (≈ 9.16 µM) | MIC (Staphylococcus aureus [1]): 4 µg/mL (≈ 9.16 µM) | MIC (Staphylococcus aureus [4]): 4 µg/mL (≈ 9.16 µM) | MIC (Staphylococcus aureus [19]): 4 µg/mL (≈ 9.16 µM) | MIC (Enterococcus faecium [21]): 4 µg/mL (≈ 9.16 µM) | Activity (Staphylococcus aureus [23]): Active | Activity (Caco-2): Non-Toxic | MBC [24]: 4 µg/mL (≈ 9.16 µM) | selectivity ratio at 2 h, 32 ug/ml [30]: 8 to 30 | inhibition (Staphylococcus aureus [26]): Dose-dependent effect | Activity (Staphylococcus aureus [27]): 18.1% | Activity (Staphylococcus aureus [28]): 28.3% | MBC (Enterococcus faecium [29]): 8 µg/mL (≈ 18.3 µM)

Cc1nc(-c2ccc(C(C)(C)C)cc2)sc1-c1ccnc(NC2CCCC2)n1
MIC (Staphylococcus aureus [16]): > 50 µg/mL

Cc1nc(-c2ccc(C(C)(C)C)cc2)sc1-c1ccnc(N(C)C)n1
MIC (Staphylococcus aureus [16]): > 50 µg/mL

Cc1nc(-c2ccc(C(C)(C)C)cc2)sc1-c1ccnc(N2CCOCC2)n1
MIC (Staphylococcus aureus [16]): 25 µg/mL (≈ 63.4 µM)

Cc1nc(-c2ccc(C(C)(C)C)cc2)sc1-c1ccnc(NC(=N)N)n1
MIC (Staphylococcus aureus [16]): 1.56 µg/mL (≈ 4.26 µM)
